Source: PubChem BioAssay (several laboratories)
ABHD5 PLIN5 PPI – ABHD5-PLIN5 interaction inhibitors, primary screen, cell lysate, split luciferase complementation, luminescence; Perilipin-5 (Homo sapiens) + 1-acylglycerol-3-phosphate O-acyltransferase ABHD5 (Homo …; Split G. princeps luciferase complementation, 4 h; inhibition, % at 4 µM; hit rate 0.78% among 360,000; AID 602281, 2012;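 active = inhibition above the mean inhibition across every tested compound plus 3 SD, cut at about 22% in these data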;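 note: 0% = DMSO only wells and the 100% control is not disclosed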
MBD2 DNA inh – inhibitors of MBD2 binding to methylated DNA, primary screen, biochemical, TR-FRET, DNA-binding domain, human. AID 686964, 2013. hit rate 0.31% among 370,000. inhibition, % at 4.4 µM. Methyl-CpG-binding domain protein 2 (Homo sapiens), Q9UBB5. MBD2 binding to methylated oligonucleotide; in the data active = inhibition above about 13%
Target sequence (Q9UBB5 whole entry, looked up, the tested form may be a part): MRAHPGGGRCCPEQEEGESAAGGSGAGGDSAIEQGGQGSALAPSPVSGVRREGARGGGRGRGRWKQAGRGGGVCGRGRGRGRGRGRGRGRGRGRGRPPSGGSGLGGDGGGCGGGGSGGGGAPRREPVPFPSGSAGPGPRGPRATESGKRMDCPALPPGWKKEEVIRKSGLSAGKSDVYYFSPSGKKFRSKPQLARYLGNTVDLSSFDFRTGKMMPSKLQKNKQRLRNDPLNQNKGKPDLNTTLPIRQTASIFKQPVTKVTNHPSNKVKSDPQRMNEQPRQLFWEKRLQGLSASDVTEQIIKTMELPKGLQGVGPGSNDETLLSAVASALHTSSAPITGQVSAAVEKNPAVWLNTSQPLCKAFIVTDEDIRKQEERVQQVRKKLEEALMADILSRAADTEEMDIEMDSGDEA
B2AR ag – beta2AR agonists driving receptor internalization, primary screen, cell-based, FAP fluorogen, flow cytometry | hit rate 0.43% among 340,000 | Beta-2 adrenergic receptor (Homo sapiens), P07550 | Am2.2-beta2AR cells | response, % (concentration not given with the values) | AID 504454, 2011;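 active = response above a set limit, near 3 SD of response in nonfluorescent compounds, cut at about 42% in these data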
UHRF1 binding – UHRF1 methylated DNA binding inhibitors, primary screen, counter-screen for MBD2 inhibitor project, biochemical, TR-FRET, human UHRF1, single concentration; E3 ubiquitin-protein ligase UHRF1 (Homo sapiens), Q96T88; inhibition, % at 4.4 µM; hit rate 0.75% among 370,000; UHRF1 binding to methylated oligo;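 note: UHRF1 SRA domain binding a hemimethylated CpG hairpin DNA probe; 0% = median of test compound wells and 100% = reference inhibitor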
Arr AP2 block – inhibitors of beta-arrestin/AP2 binding, primary screen, biochemical, GPCR trafficking, flow cytometry. FITC-arrestin peptide / GST-AP2 beads; AP2 beta2 appendage carries R879A mutation. inhibition, % at 10 µM. hit rate 0.31% among 340,000. AID 504490, 2011;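 active = inhibition above a set limit, near 3 SD of compounds lacking own fluorescence, cut at about 54% in these data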;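 note: plate controls were DMSO wells for no effect and 5 µM unlabelled arrestin peptide for full effect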
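System: GST-tagged AP2 beta2-adaptin appendage (R879A) on 4 µm glutathione beads / Reagent: FITC-arrestin peptide, 50 nM / Detection: HyperCyt-sampled flow cytometry, FL1 channel, ex 488/em 535 nm / Timing: 12 min plus 1 h, RT / Buffer or medium: PBS plus Tween 20 (0.05%) and BSA (0.1%)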
Rin1 Abl inh – inhibitors of Rin1-Abl protein binding, primary screen, biochemical, TR-FRET; inhibition, % at 7.35 µM; AID 588664, 2011; hit rate 0.4% among 360,000; in the data active = inhibition above about 5%, passing the limit was not always enough
UHRF1 ctr MBD2 – UHRF1 methylated DNA binding inhibitors, counter-screen for MBD2 inhibitor project, biochemical, TR-FRET, human UHRF1. shares compounds with MBD2 DNA inh. UHRF1 binding to methylated oligonucleotide. inhibition, % at 4.4 µM. hit rate 25% among 1,000. AID 720530, 2013;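 note: UHRF1 SRA domain binding a labeled hemimethylated CpG hairpin DNA; 0% = vehicle only and 100% = reference inhibitor with vehicle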
MBD2 confirm – inhibitors of MBD2 binding to methylated DNA, confirmation, biochemical, TR-FRET, DNA-binding domain, human | shares compounds with MBD2 DNA inh | TR-FRET MBD2-DBD binding to methylated oligonucleotide | inhibition, % at 4.4 µM | hit rate 26% among 1,000 | AID 720531, 2013; in the data active = inhibition above about 14%
Starred values were filed as active, the others as inactive; / = no result shown. Sampled rows, rich in hits. Any-hit rate of the full collection: about 2.5%. Cut-off read from the data, not from the text of the source, unless noted: active = inhibition above about 21%; inactive = the rest.

SMILES | ABHD5 PLIN5 PPI | MBD2 DNA inh | B2AR ag | UHRF1 binding | Arr AP2 block | Rin1 Abl inh | UHRF1 ctr MBD2 | MBD2 confirm
O=C(C1=C(O)C(=O)N(CCN2CCOCC2)C1c1ccc(Cl)cc1)c1cc2ccccc2o1 (stereo not drawn) | -8 | 16* | 41 | -2 | -9 | -5 | 6 | -2
C=CCn1cccc(C(=O)Nc2ccc(C)c(C)c2)c1=O | 2 | -3 | 3 | 1 | 2 | 0 | / | /
O=C(O)c1ccc(-n2c(-c3cc(-c4ccco4)[nH]n3)n[nH]c2=S)cc1 | 9 | 27* | -1 | 83* | 5 | 1 | 73* | 23*
COc1ccc(N2CC(NC(=O)c3cccc4ccccc34)CC2=O)cc1OC (stereo not drawn) | 3 | 0 | -1 | 5 | -11 | 0 | / | /
CCCCN1Cc2c(nc3cc(-c4ccco4)[nH]n3c2=O)C1=O | -5 | 25* | -5 | 63* | -10 | -2 | 7 | 4
C=CCSC1=N/C(=C\C=C\c2ccco2)C(=O)S1 | 7 | 43* | 1 | 75* | -4 | 5 | 40* | 17*
COc1ccc(NC(=O)CN(C)C(=O)c2cccc(-n3cccc3)c2)cc1 | -4 | 33* | -6 | 58* | -3 | 1 | 43* | 38*
CC(C)C[C@H](NC(C)(C)C(=O)NC1CCCCC1)C(=O)NCCc1c[nH]c2ccccc12 | / | -1 | / | 2 | / | / | / | /
O=C(Cn1cnc2scc(-c3cccc([N+](=O)[O-])c3)c2c1=O)NCc1ccco1 | 20 | 24* | 26 | 12 | 3 | -1 | 23* | 17*
CC(C)NC(=O)COc1ccc(OCc2ccccc2)cc1 | -3 | 2 | 2 | -1 | 5 | 1 | / | /
O=C(OCc1cc(=O)n2c(n1)sc1ccccc12)c1ccc(O)cc1O | 3 | 6 | -10 | 3 | 3 | 3 | / | /
S=C(NCc1ccco1)Nc1ccc(Cl)c(Cl)c1 | -8 | 0 | -11 | 1 | 14 | -5 | / | /
CCOC(=O)[C@]12CCCCC/C=C\1N(Cc1ccc(OC)cc1)C(=O)[C@H]2CC(=O)NCCCOC | / | -2 | / | 0 | / | / | / | /
OC(c1ccccc1)(c1ccccc1)C1CCN(CCCOc2ccc(Cl)cc2)CC1 | / | 4 | / | 1 | / | / | / | /
CCSc1nc(O)c(Cc2ccccc2)c(=O)[nH]1 | 5 | 13* | -1 | 14 | 20 | 2 | 4 | 6
CCOC(=O)c1cc(-c2ccc(N3CCOCC3)cc2)nn1-c1ccccc1C(=O)O | 1 | 23* | -3 | 20 | -4 | -1 | 27* | 27*
COc1ccc(NC(=O)/C(=C\c2ccco2)NC(=O)c2ccco2)cc1 | 11 | -3 | -9 | -5 | 21 | 0 | / | /
CC1(C)CC(=O)C2=C(C1)OC(N)=C(C#N)[C@@H]2c1ccccc1[N+](=O)[O-] | -10 | 18* | -6 | -2 | -13 | -4 | 4 | 2
COc1ccc(CN2C[C@]3(C=C4CCCCC4n4c(=O)n(-c5ccccc5)c(=O)n43)N=C2NC(=O)c2ccccc2)c(OC)c1 (stereo partly drawn) | / | 1 | / | -3 | / | / | / | /
